Measured values taken from PMC6601336 (ACS chemical biology, 2019).
Where a chain is given by its changes, count along the chain named.

What was measured:
luciferase = assay: Off-target inhibition of luciferase in the E. coli lasB-lux reporter strain; type: cell-based; details: high concentrations (>10 μM)
LasR T75V = molecular target: T1, LasR T75V (Pseudomonas aeruginosa, UniProt P25084, T75V); assay: E. coli lasB-lux reporter assay, LasR T75V; type: cell-based
T1 sequence (P25084 1-239 T75V): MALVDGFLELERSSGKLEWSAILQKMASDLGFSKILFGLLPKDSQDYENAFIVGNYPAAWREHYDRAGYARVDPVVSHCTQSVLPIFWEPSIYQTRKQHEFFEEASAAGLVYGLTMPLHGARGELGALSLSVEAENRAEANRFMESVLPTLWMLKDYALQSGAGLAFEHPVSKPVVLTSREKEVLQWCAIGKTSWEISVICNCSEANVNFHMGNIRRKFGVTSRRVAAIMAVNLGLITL

WT LasR [1] = molecular target: T2, WT LasR (Pseudomonas aeruginosa, UniProt P25084); assay: Pyocyanin assay, ΔlasI strain with WT LasR; type: cell-based, Pseudomonas aeruginosa PA14; details: 10 μM
T2 sequence (P25084 1-239): T1 sequence (P25084 1-239 T75V) with V75T
In short: (§1)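 Overnight LB cultures of PA14 lasI (WT lasR) or lasI lasR T75V/Y93F/A127W were grown at 37°C, diluted (100 μL into 3 mL LB) and shaken 8 h at 37°C. They were then diluted 2 μL into 2 mL LB with DMSO or compound and shaken 17 h at 37°C. OD600 was read, then supernatant OD695 after centrifugation. Pyocyanin = OD695/OD600. n=3, SEM.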

WT LasR [2] = molecular target: T2, WT LasR; assay: P. aeruginosa PA14 rhlA-mNG reporter assay, WT lasR; type: cell-based, Pseudomonas aeruginosa PA14; details: ΔlasI P. aeruginosa PA14, 10 μM
In short: (§2)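 P. aeruginosa PA14 lasI strains carried WT or T75V/Y93F/A127W lasR at the native chromosomal locus and a chromosomal prhlA-mNG fusion. Overnight cultures were diluted 1:1000 in LB with test compound at 10 μM and grown at 37°C for 8 h. Cells were pelleted and resuspended in PBS. Fluorescence was read at ex 485/em 535 nm, with A600 measured in parallel. n=3, SEM; multiple t-tests.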

LasR T75V/Y93F/A127W [3] = molecular target: T3, LasR T75V/Y93F/A127W (Pseudomonas aeruginosa, UniProt P25084, A127W/T75V/Y93F); assay: P. aeruginosa PA14 rhlA-mNG reporter assay, lasR T75V/Y93F/A127W; type: cell-based, Pseudomonas aeruginosa PA14; details: ΔlasI P. aeruginosa PA14, 10 μM
T3 sequence (P25084 1-239 T75V/Y93F/A127W): T1 sequence (P25084 1-239 T75V) with Y93F, A127W
In short: as §2

LasR Y93F = molecular target: T4, LasR Y93F (Pseudomonas aeruginosa, UniProt P25084, Y93F); assay: E. coli lasB-lux reporter assay, LasR Y93F; type: cell-based
T4 sequence (P25084 1-239 Y93F): T1 sequence (P25084 1-239 T75V) with V75T, Y93F

LasR T75V/Y93F = molecular target: T5, LasR T75V/Y93F (Pseudomonas aeruginosa, UniProt P25084, T75V/Y93F); assay: E. coli lasB-lux reporter assay, LasR T75V/Y93F; type: cell-based
T5 sequence (P25084 1-239 T75V/Y93F): T1 sequence (P25084 1-239 T75V) with Y93F

WT LasR LBD = molecular target: T6, WT LasR LBD (Pseudomonas aeruginosa, UniProt P25084); assay: Protein solubility assay, WT LasR LBD produced in E. coli; type: cell-based; details: 10 μM compound
T6 sequence (P25084 1-173 limits assumed): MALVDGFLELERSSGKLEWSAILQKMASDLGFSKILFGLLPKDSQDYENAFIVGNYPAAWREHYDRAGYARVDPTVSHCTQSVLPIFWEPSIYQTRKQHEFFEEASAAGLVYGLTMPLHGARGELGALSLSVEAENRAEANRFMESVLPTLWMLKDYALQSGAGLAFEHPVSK
In short: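 E. coli BL21(DE3) with plasmid-borne 6xHis-WT LasR LBD were grown overnight, diluted 1:500 in LB with ampicillin and grown to OD600 0.5. Cells were induced with 1 mM IPTG plus test compound at 10 μM final, then shaken 4 h at 25°C or 37°C. Whole-cell lysate and soluble fractions were compared by band intensity. Fraction soluble = soluble band / whole-cell lysate band.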

WT LasR [4] = molecular target: T2, WT LasR; assay: E. coli lasB-lux reporter assay, WT LasR; type: cell-based
LasR T75V/Y93F/A127W [5] = molecular target: T3, LasR T75V/Y93F/A127W; assay: Pyocyanin assay, ΔlasI strain with LasR T75V/Y93F/A127W; type: cell-based, Pseudomonas aeruginosa PA14; details: 10 μM
In short: as §1

LasR T75V/A127W = molecular target: T7, LasR T75V/A127W (Pseudomonas aeruginosa, UniProt P25084, A127W/T75V); assay: E. coli lasB-lux reporter assay, LasR T75V/A127W; type: cell-based
T7 sequence (P25084 1-239 T75V/A127W): T1 sequence (P25084 1-239 T75V) with A127W

LasR Y93F/A127W = molecular target: T8, LasR Y93F/A127W (Pseudomonas aeruginosa, UniProt P25084, A127W/Y93F); assay: E. coli lasB-lux reporter assay, LasR Y93F/A127W; type: cell-based
T8 sequence (P25084 1-239 Y93F/A127W): T1 sequence (P25084 1-239 T75V) with V75T, Y93F, A127W

LasR T75V/Y93F/A127W [6] = molecular target: T3, LasR T75V/Y93F/A127W; assay: E. coli lasB-lux reporter assay, LasR T75V/Y93F/A127W; type: cell-based
LasR LBD T75V/Y93F/A127W = molecular target: T9, LasR LBD T75V/Y93F/A127W (Pseudomonas aeruginosa, UniProt P25084, A127W/T75V/Y93F); assay: Thermal shift assay, LasR LBD T75V/Y93F/A127W:BB0126; type: binding; details: for effect of excess ligand on Tm: LasR LBD T75V/Y93F/A127W:BB0126 with 10 μM excess ligand
T9 sequence (P25084 1-173 T75V/Y93F/A127W limits assumed): T6 sequence (P25084 1-173 limits assumed) with T75V, Y93F, A127W
In short: (§3)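 6xHis-LasR LBD (WT or T75V/Y93F/A127W) was expressed in E. coli BL21(DE3) with 1 mM IPTG and 100 μM ligand (4 h, 25°C), then purified by Ni-NTA and size exclusion. Ligand-bound protein at 5 μM in 20 mM Tris-HCl pH 8, 200 mM NaCl, 1 mM DTT, with DMSO or 10 μM ligand, stood 15 min at room temperature. SYPRO Orange was added just before the run. Heating from 25 to 99°C at 0.05°C/s; fluorescence on ROX setting.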

LasR R61A = molecular target: T10, LasR R61A (Pseudomonas aeruginosa, UniProt P25084, R61A); assay: E. coli lasB-lux reporter assay, LasR R61A; type: cell-based
T10 sequence (P25084 1-239 R61A): T1 sequence (P25084 1-239 T75V) with R61A, V75T

WT LasR [7] = assay: E. coli lasB-lux reporter assay, WT LasR; type: cell-based, Pseudomonas aeruginosa; details: LasR T75V, Y93F and A127W single mutations, each relative to WT LasR
LasR LBD = molecular target: T11, LasR LBD (Pseudomonas aeruginosa, UniProt P25084); assay: Thermal shift assay, LasR LBD:BB0126; type: binding
T11 sequence (P25084 1-173 limits assumed): T6 sequence (P25084 1-173 limits assumed)
In short: as §3

SMILES	off-target inhibition of luciferase (luciferase)	EC50 (LasR T75V) [nM]	pyocyanin production (WT LasR [1])	activation of prhlA-mNG (WT LasR [2])	activation of prhlA-mNG (LasR T75V/Y93F/A127W [3])	EC50 (LasR T75V/Y93F) [nM]	soluble WT LasR LBD (WT LasR LBD; induction at 25°C)	EC50 (WT LasR [4]) [nM]	pyocyanin production (LasR T75V/Y93F/A127W [5])	EC50 (LasR T75V/A127W) [nM]	EC50 (LasR T75V/Y93F/A127W [6]) [nM]	effect of excess ligand on Tm (LasR LBD T75V/Y93F/A127W)	other results
O=C(CCCOc1cccc(Br)c1)N[C@H]1C[C@@H]2C[C@@H]2C1=O (relative stereo) [BB0020, 4-(3-bromophenoxy)-N-(rel-(1S,3S,5S)-2-oxobicyclo[3.1.0]hexan-3-yl)butanamide]	caused off-target inhibition of luciferase	15	activated both LasR alleles equally	activated prhlA-mNG	activated the reporter	20	yielded soluble WT LasR LBD	6	activated both LasR alleles equally	20	20	–	EC50 (LasR Y93F): 15 nM; EC50 (LasR Y93F/A127W): 100 nM
CS(=O)(=O)c1cccc(OCCCC(=O)N[C@H]2C[C@@H]3C[C@@H]3C2=O)c1 (relative stereo) [BB0126, 4-(3-(methylsulfonyl)phenoxy)-N-(rel-(1S,3S,5S)-2-oxobicyclo[3.1.0]hexan-3-yl)butanamide]	caused off-target inhibition of luciferase	1500	–	not in response to BB0126	activated the reporter	600	yielded soluble WT LasR LBD	> 3100	responded to BB0126	50	50	further enhanced the Tm	Tm (LasR LBD T75V/Y93F/A127W; LasR LBD T75V/Y93F/A127W:BB0126 without additional ligand): 46.8 °C; EC50 (LasR R61A): > 10000 nM; soluble WT LasR LBD (WT LasR LBD; induction at 37°C): significantly less soluble; fold lower EC50 with the mutations (WT LasR [7]): 2-to 6 fold; melting temperature peak (LasR LBD; LasR LBD:BB0126 in the presence of excess BB0126 (10 μM)): 49.9 °C; thermal stability of the complex (LasR LBD; LasR LBD:BB0126 without additional ligand): unstable above room temperature
CCCCCCCCCC(=O)CC(=O)N[C@H]1CCOC1=O [3OC12HSL, N-3-oxo-dodecanoyl-L-homoserine lactone, reference compound]	–	–	induced pyocyanin production	–	–	–	yielded soluble WT LasR LBD	–	–	–	–	had no effect	stabilization by exogenous ligand (LasR LBD; LasR LBD:BB0126 with 10 μM exogenous 3OC12HSL): highly effective at binding to and stabilizing the LasR LBD
